The target of one experiment is Mu-type opioid receptor (Homo sapiens, UniProt P35372). Description: Displacement of [3H]DAMGO from human mu opioid receptor expressed in HEK293 cells. The experiment is classed as cell-based. An outline of the steps:
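Radioligand competition binding against [³H]DAMGO on human μ-opioid receptor in transfected HEK-293 cells; affinity derived from displacement of the tritiated ligand.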
For orientation: In a radioligand displacement assay an active substance lowers the binding of a labelled ligand.

Experiment [1] deals with Kappa-type opioid receptor (Rattus norvegicus, UniProt P34975). Description: Displacement of [3H]U69593 from rat kappa opioid receptor expressed in CHO cells.
Experiment [2] deals with Delta-type opioid receptor (Homo sapiens, UniProt P41143). Put plainly: Displacement of [3H]DADLE from human delta opioid receptor expressed in CHO cells.
Chain of Delta-type opioid receptor (P41143 whole entry): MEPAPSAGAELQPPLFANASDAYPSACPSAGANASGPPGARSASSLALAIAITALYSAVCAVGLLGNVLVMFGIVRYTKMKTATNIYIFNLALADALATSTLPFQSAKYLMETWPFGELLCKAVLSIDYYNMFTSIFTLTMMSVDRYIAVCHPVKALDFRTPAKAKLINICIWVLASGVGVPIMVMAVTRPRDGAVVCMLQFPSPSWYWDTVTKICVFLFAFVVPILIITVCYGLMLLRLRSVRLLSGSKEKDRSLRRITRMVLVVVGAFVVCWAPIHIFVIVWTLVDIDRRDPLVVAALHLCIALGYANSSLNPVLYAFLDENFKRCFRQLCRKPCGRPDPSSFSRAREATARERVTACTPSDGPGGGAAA

Chain of Kappa-type opioid receptor (P34975 whole entry): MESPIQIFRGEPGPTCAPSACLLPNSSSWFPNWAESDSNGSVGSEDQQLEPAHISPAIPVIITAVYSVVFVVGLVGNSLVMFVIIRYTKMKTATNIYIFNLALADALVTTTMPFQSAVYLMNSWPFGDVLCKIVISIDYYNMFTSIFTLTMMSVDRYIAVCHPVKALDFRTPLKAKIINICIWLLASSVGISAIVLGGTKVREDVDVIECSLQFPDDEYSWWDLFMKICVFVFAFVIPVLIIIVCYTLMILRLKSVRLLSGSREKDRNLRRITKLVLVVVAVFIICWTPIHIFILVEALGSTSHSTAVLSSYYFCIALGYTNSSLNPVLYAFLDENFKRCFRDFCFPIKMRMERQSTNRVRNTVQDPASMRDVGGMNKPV
Chain of Mu-type opioid receptor (P35372 whole entry): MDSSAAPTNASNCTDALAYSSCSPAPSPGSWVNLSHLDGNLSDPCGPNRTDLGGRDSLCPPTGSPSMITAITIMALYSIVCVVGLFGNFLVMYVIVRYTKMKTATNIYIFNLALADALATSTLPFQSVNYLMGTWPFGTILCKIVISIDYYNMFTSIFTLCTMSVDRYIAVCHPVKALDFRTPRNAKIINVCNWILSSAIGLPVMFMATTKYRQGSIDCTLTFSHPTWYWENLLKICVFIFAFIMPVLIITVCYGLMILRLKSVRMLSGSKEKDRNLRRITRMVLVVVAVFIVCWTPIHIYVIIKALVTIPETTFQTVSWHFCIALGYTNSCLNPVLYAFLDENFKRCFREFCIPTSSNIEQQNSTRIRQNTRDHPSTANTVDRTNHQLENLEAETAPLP

Broadly, the Ki is a dissociation constant, usually derived from enzyme kinetics or from competition with a known ligand. A low value points to a stronger hold on the target. Consider `Cc1cccc(O)c1C(=O)C1=CCCN2CCC[C@@H]12`, for which the inhibition constant (Ki) at Mu-type opioid receptor is 45 µM; in experiment [1], 24 µM; in experiment [2], 94 µM.
Consider `COc1cccc(C)c1C(=O)C1=CCCN2CCC[C@@H]12`, for which the values for the inhibition constant Ki (at Mu-type opioid receptor; in experiment [1]; in experiment [2]) were over 200 µM, 20 µM and over 200 µM, respectively.
With `O=C(C1=CCCN2CCC[C@@H]12)c1ccccc1O`, the results for the Ki (at Mu-type opioid receptor; in experiment [1]; in experiment [2]) were 49 µM, 83 µM and over 200 µM, respectively.
Regarding `Cc1cccc(O)c1C(=O)C1=CCCCN2CCC[C@@H]12`, the values for the Ki (on Mu-type opioid receptor; in experiment [2]) were 13 µM and over 200 µM, respectively.
Consider `Cc1cccc(O)c1C(=O)C1=CCN2CCC[C@@H]12`, for which the Ki was 3.2 µM at Mu-type opioid receptor, 35 µM in experiment [1] and over 200 µM in experiment [2].
In the case of `Cc1cccc(O)c1C(=O)C1=CCCN2CCC[C@H]12` [ELAEOCARPENINE], the Ki came out at 18 µM on Mu-type opioid receptor, 12 µM in experiment [1] and 14 µM in experiment [2].
